Bioassay records deposited in PubChem by Broad Institute.
T cruzi inh – blocks replication of Trypanosoma cruzi | T. cruzi beta-gal in NIH3T3, luminescence, 90 h | inhibition, % (test concentration not listed) | actives 1.4% (n = 300,000);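 active = mean inhibition across valid replicates above about 55%, limit read from the data; inconclusive = mean below that limit but half or more replicates reach it; inactive = mean below it, under half of replicates reach it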;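 also: signal also drops with host cell toxicity which is not excluded here; higher percent means less beta-gal luminescence so fewer parasites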
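Read-out: Parasite load inhibition, % | Test system: Mouse NIH/3T3 fibroblasts infected with β-gal-expressing T. cruzi Tulahuen C4 | Amount: 5,000 cells/well | Medium: DMEM, 2% fetal bovine serum | Signal: GalScreen β-gal luminescence, detergent lysis, 60 min | Timing: 3 h attach, ≥90 h co-culture | Also added: Tulahuen C4 trypomastigotes, 5000/well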
HIF act – HIF pathway transcriptional activation. actives 0.32% (n = 300,000). U2OS HRE-luciferase reporter, luminescence; normalized: DMSO 0%, desferrioxamine 100%. activation, % at 7.5 µM (by protocol). AID 1910;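 active = mean activation of at least 10% of the iron chelator positive control signal, with at least half of replicates also reaching 10%; inconclusive = mean and replicate majority disagree about reaching 10%; inactive = mean and most replicates under 10%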
Beta apoptosis – beta cell apoptosis inhibition. INS-1E cytokine-induced death, ATP luminescence, 48 h; percent of positive-control rescue, neutral wells zero. protection from apoptosis, % (no concentration beside the values). actives 0.8% (n = 300,000). AID 435005;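 active = Every replicate reaches about 75%, or at least half do and their mean reaches it too, limit read from the data; inconclusive = At least half of replicates reach the limit but their mean does not; inactive = Under half of replicates reach the limit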;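 also: higher means more ATP so stronger rescue from cytokine killing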
PfHsp90 set2 – growth inhibition of yeast expressing Plasmodium Hsp90. actives 0.32% (n = 310,000). inhibition, % at 9.4 µM. S. cerevisiae expressing PfHsp90, BacTiter-Glo ATP, 48 h; yeast lacking PDR1 and PDR3 efflux regulators;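 active = every replicate shows inhibition above about 80%, whatever the replicate mean, limit read from the data; inconclusive = mean inhibition reaches the set limit but some replicate falls short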
CSC inhib – cancer stem cell inhibition; inhibition, % at 7.5 µM; actives 1.1% (n = 300,000); AID 2717; cancer stem cell-like cells viability, luminescence; in the data active = inhibition above about 75%; inconclusive = no clear call, values can overlap the other calls; tested in HMLE shEcad cells
SKKanGAS inh – SKKanGAS growth inhibition; S. pyogenes SKKanGAS, kanamycin growth, BacTiter-Glo, 6 h; inhibition, % at 7.5 µM; actives 1.3% (n = 300,000);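 active = mean replicate score, as percent of positive control median, at least 50; inconclusive = mean below 50 but one replicate at or above 50; inactive = mean and every replicate below 50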;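 also: strain carries kanamycin resistance gene driven by streptokinase promoter and grows in 40 µg/ml kanamycin; loss of luminescence reflects streptokinase promoter inhibition or plain growth inhibition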
Each line names hits and unclear results; the compound was inactive in the other large screens. Rows were chosen to be rich in hits. Some 3.6% of all compounds tested hit in one or more screens of this group.

CN1CCc2nc(SCC(=O)Nc3ccc(OC(F)(F)F)cc3)c(C#N)c(-c3cccs3)c2C1	none
CCc1c(C)nc(Nc2nc(C)c3ccc(OC)cc3n2)[nH]c1=O	none
O=C(N/N=C\c1c(O)ccc2ccccc12)c1cncc(Br)c1	T cruzi inh 65.4, HIF act 26.4, Beta apoptosis 87.5, PfHsp90 set2 107.1, CSC inhib 98.2, SKKanGAS inh 106.2
Cc1cc(=O)[nH]c(NN=Cc2c(Cl)cccc2Cl)n1	none (no result: T cruzi inh, HIF act, Beta apoptosis, CSC inhib, SKKanGAS inh)
Cc1ccc(C)c(NC(=S)N2CCC(c3nc4ccccc4s3)CC2)c1	T cruzi inh 60
CC(NC(=O)C12CC3CC(CC(C3)C1)C2)C(=O)NN=Cc1ccc([N+](=O)[O-])o1 (centres undefined)	none (no result: T cruzi inh, HIF act, SKKanGAS inh)
CCC(CC)COC(=O)C(C#N)c1nc2ccccc2nc1N1CCN(CC)CC1 (centres undefined)	T cruzi inh 55
CCOc1cc(C(=O)NC(C)CCc2ccccc2)cc(OCC)c1OCC (centres undefined)	none
Cc1c(C(=O)NCC2COc3ccccc3O2)oc2ccc(S(=O)(=O)N3CC(C)CC(C)C3)cc12 (centres undefined)	T cruzi inh 63.5
CCCCn1c(N)c(N(CC)C(=O)CN2C(=O)NC(C)(c3ccccc3)C2=O)c(=O)[nH]c1=O (centres undefined)	none
O=C(O)c1cc(S(=O)(=O)Nc2ccc(OCc3ccccc3)cc2)ccc1Br	none
Clc1ccc2nc(-c3ccccn3)c(Nc3ccc4c(c3)OCO4)n2c1	SKKanGAS inh 92
O=[N+]([O-])c1cc(-c2nnc(Nc3ccccc3)c3ccccc23)ccc1N1CCOCC1	T cruzi inh 57
Cc1cc2oc(=O)cc(CN(C)Cc3ccccc3F)c2cc1Cl	none
Cc1nnc2ccc(Oc3ccc(-c4ccccc4)cc3)nn12	Beta apoptosis 92
CCCN(CCC)S(=O)(=O)c1ccc(C(=O)Nc2nnc(COC)o2)cc1	SKKanGAS inh 69
O=S(=O)(NCc1ccccc1)c1ccc(S(=O)(=O)NCC2CCCO2)cc1 (centres undefined)	none
CCOc1cc(/C=C2\COc3ccccc3C2=O)cc(Br)c1OCC(=O)N(C)C	Beta apoptosis 100.0
Nc1nccc(NCCSCc2ccccc2)n1	none (no result: T cruzi inh, HIF act, Beta apoptosis, CSC inhib, SKKanGAS inh)
O=C(N/C(=C/c1ccc(F)cc1)C(=O)N1CCCCC1)c1ccco1	none
C[n+]1c2n(c3ccccc31)N=C(c1ccc(Cl)cc1)CS2	Beta apoptosis 75.8
CCOc1cc(S(=O)(=O)NCc2cccnc2)c(C)cc1C	none
Nc1nc(NC(=O)c2ccccc2)nn1-c1ccccc1	none
CCN(CC)CCN(C(=O)c1ccc2c(c1)OCCO2)c1nc2ccc(C)cc2s1	T cruzi inh 69
CCN1CCN(c2nc(-c3cccnc3)nc3ccccc23)CC1	none (no result: PfHsp90 set2)
CCN1CCN(c2nc(-c3ccncc3)nc3ccccc23)CC1	T cruzi inh 69.0 (no result: PfHsp90 set2)
Nc1cc2c(cc1C(=O)c1cccc(Br)c1)OCCO2	none
COc1ccc(C2(C)C(C#N)C(=O)NC(=O)C2C#N)cc1 (centres undefined)	none (no result: T cruzi inh, HIF act, Beta apoptosis, CSC inhib, SKKanGAS inh)
Cc1ccc(S(=O)(=O)c2nnn3c2nc(N2CCCCC2)c2ccccc23)cc1	T cruzi inh 61.4
CCCC(C(=O)NC1CCCC1)N(Cc1ccccc1)C(=O)c1snc(C(N)=O)c1N (centres undefined)	none (no result: CSC inhib)
CC(=O)Nc1ccc(NC2=CC(=O)c3ccccc3C2=O)cc1	none
COCCn1c(SCC(=O)/C=C2\N(C)c3ccccc3C2(C)C)nnc1-c1ccncc1	Beta apoptosis 79.9
Cc1ccc(SCC(=O)N2CC(C)OC(C)C2)cc1 (centres undefined)	none (no result: PfHsp90 set2)
CCN(CC)S(=O)(=O)c1cc(C)ccc1NC(=S)Nc1cccnc1	Beta apoptosis 81.8
CCC(=O)NC(c1cc(Cl)c2cccnc2c1O)C(C)C (centres undefined)	Beta apoptosis 104.7 (no result: T cruzi inh, HIF act, SKKanGAS inh)
O=C(N/N=C/c1cccnc1)c1ccc(NC(=O)C(c2ccccc2)c2ccccc2)cc1	Beta apoptosis 109.8 (no result: CSC inhib)
CN(Cc1ccccc1)C(=O)c1ccc(NC(=O)Cc2ccc(NC(=O)C3CCCN(S(=O)(=O)c4cccc([N+](=O)[O-])c4)C3)cc2)cc1 (centres undefined)	none (no result: T cruzi inh, HIF act, Beta apoptosis, CSC inhib, SKKanGAS inh)
CN1CCN(NC(=O)Nc2cc(Cl)cc(Cl)c2)CC1	SKKanGAS inh 88
O=c1[nH]c(CN2CCN(c3ncccn3)CC2)nc2c(Br)cc(Br)cc12	none
CCCOc1ccc(Cc2c(Cl)nc(SC)nc2N(C)C)cc1	SKKanGAS inh 64.1 (no result: CSC inhib)
COc1ccc(Cn2c(SCc3ccccc3C)nc3cc(OC)c(OC)cc3c2=N)cc1	Beta apoptosis 108, CSC inhib 100, SKKanGAS inh 60
COc1ccc(Nc2nc(N)c([N+](=O)[O-])c(NC3CCCCC3)n2)cc1	CSC inhib 100.9
CCOCCCNC(=O)/C(C#N)=C/c1ccc(-c2ccc(S(=O)(=O)N3CCOCC3)cc2)o1	none
O=C(N/N=C/c1cc(O)ccc1Br)c1cccnc1	HIF act 13.6, SKKanGAS inh 110.8 (no result: Beta apoptosis, CSC inhib)
C[C@H](CO)N1C[C@H](C)[C@@H](CN(C)C(=O)Nc2ccc3c(c2)OCO3)Oc2ccc(NS(=O)(=O)c3ccccc3)cc2C1=O	none (no result: T cruzi inh, HIF act, SKKanGAS inh)
COc1ccc2c(c1)C=C(CN1CCN(Cc3ccccc3C)C(CCO)C1)CO2 (centres undefined)	T cruzi inh 55
Cc1cc(C)c(C)c(OCCCOc2cccc3cccnc23)c1	SKKanGAS inh 61
Cc1c(C2(O)CCCCC2)[nH]c2ccc(C(F)(F)F)cc12	CSC inhib 81 (no result: T cruzi inh, HIF act, SKKanGAS inh)
Nc1ccc(-c2cnc(N)c(C(=O)c3cccnc3)n2)cn1	none (no result: T cruzi inh, HIF act, Beta apoptosis, CSC inhib, SKKanGAS inh)
CCCC(=O)NC(c1ccc(OC)cc1)c1c(O)ccc2ccccc12 (centres undefined)	none
O=c1cc(O)nc(SCc2ccc(Cl)cc2)[nH]1	SKKanGAS inh 103.8 (no result: PfHsp90 set2)
CCN1C(=O)[C@H]2[C@@H](c3ccc(-c4cccc(Cl)c4)c(OC)c3)N3CCC[C@@]3(C(=O)OC)[C@H]2C1=O	none (no result: T cruzi inh, HIF act, CSC inhib, SKKanGAS inh)
CC1=C(n2nnc([N+](=O)[O-])n2)C(c2cccnc2)C(C#N)=C(N)O1 (centres undefined)	T cruzi inh 56.6 (no result: Beta apoptosis)
Cc1cc(C)c(CN2CCN(C(=O)Cn3ccc(N)nc3=O)CC2)c(C)c1	none (no result: T cruzi inh, HIF act, SKKanGAS inh)
CC(C)=CCc1c(O)ccc(C2COc3c(CC=C(C)C)c(O)cc(O)c3C2=O)c1O (centres undefined)	PfHsp90 set2 106, SKKanGAS inh 51
COCc1cc(C)nc2sc(C(=O)Nc3ccccc3OC)c(N)c12	none
COc1cc(C(=O)N/N=C(\Cc2ncc[nH]2)c2ccccc2)cc(OC)c1OC	CSC inhib 91.3 (no result: T cruzi inh, HIF act, SKKanGAS inh)
O=[N+]([O-])c1ccc(Sc2cccc3cccnc23)cc1	none
O=C(CN(c1cccc(Br)c1)S(=O)(=O)c1ccccc1)N/N=C/c1cc([N+](=O)[O-])ccc1O	SKKanGAS inh 119 (no result: Beta apoptosis)
Cc1c(NC(=O)CSc2ncnc3ccccc23)c(=O)n(-c2ccccc2)n1C	none (no result: CSC inhib)
CCCn1c(=O)c(C(=O)NCc2ccccc2)c(O)c2ccccc21	none
COC(=O)CN1C(=O)[C@H]2[C@@H](c3ccc(C)o3)N3C(=O)CN(CC4CC4)C(=O)[C@@]3(Cc3ccccc3)[C@H]2C1=O	HIF act 286.7
Cc1ccc(NC(=O)/C=C/c2cccc(C(F)(F)F)c2)cc1	none
CC(=O)NCCC(=O)Nc1cc(S(=O)(=O)N2CCCCC2)ccc1N1CCN(C)CC1	T cruzi inh 75.8
Cc1ccc(S(=O)(=O)c2nnn3c2nc(N2CCOCC2)c2ccccc23)cc1	none
COc1cccc(NC(=O)c2nc(SC)ncc2Cl)c1	none
Cc1ccc(S(=O)(=O)N2CCN(c3ccccn3)CC2)cc1	HIF act 48 (no result: PfHsp90 set2)
